Experiment [1] has as its system Plasmodium falciparum. Description: Antiplasmodial activity against Plasmodium falciparum 3D7 infected in erythrocytes assessed as parasitemia level at 500 nM after 48 hrs by YOYO-1 staining-based flow cytometry relative to control. Type of experiment: functional. An outline of the steps: (§1)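 P. falciparum 3D7 in O+ human erythrocytes, RPMI-1640 with 10% O+ human serum, 92% N2/5% CO2/3% O2. Infected cells exposed 48 h at a single concentration. Then fixed in 2% paraformaldehyde/PBS for 24 h, permeabilized with 0.1% Triton X-100 and stained with 5 nM YOYO-1 for 30 min at 37 °C. Read on 10⁵ cells by flow cytometry. Parasitemia expressed versus solvent control; ≥3 independent experiments, one-way ANOVA with Dunnett's test.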
(In general: In flow cytometry, cells or beads pass a laser one at a time.)

Experiment [2] relates to Plasmodium falciparum. Nature of the experiment: Antiplasmodial activity against asynchronous culture of Plasmodium falciparum 3D7 infected in erythrocytes assessed as reduction of melatonin-induced increase in parasitemia level at 500 nM after 48 hrs by YOYO-1 staining-based flow cytometry (reference value: 23.5 +/- 6.8 %). The format is functional. Also noted: scale not given: the % may be the effect or the level left.

Experiment [3] relates to Plasmodium falciparum. Description: Antiplasmodial activity against ring stage synchronized Plasmodium falciparum 3D7 infected in erythrocytes assessed as parasitemia level after 48 hrs by flow cytometry relative to control. Type of experiment: functional, organism-based. The note with it: 3D7, 48 h. An outline of the steps:
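3D7 culture was synchronized (Lambros) and infected erythrocytes were dosed at ring stage with 10 concentrations from 5 nM to 100 μM for 48 h. Parasitemia was read by YOYO-1 flow cytometry as in the single-dose assay. IC50 was obtained from sigmoid dose–response fits; ≥3 independent experiments.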

Experiment [4] relates to Plasmodium falciparum. Nature of the experiment: Antiplasmodial activity against Plasmodium falciparum 3D7 infected in erythrocytes assessed as parasitemia level at 100 nM after 48 hrs by YOYO-1 staining-based flow cytometry relative to control. Type of experiment: functional. An outline of the steps: as §1

The structures appear in SMILES notation.

What is called IC50 is the concentration at which inhibition is half-maximal. As for `CCCC(=O)NCCc1c[nH]c2ccc(OC)cc12`, the Activity in the experiment with Plasmodium falciparum [1] stood at 8%; in the experiment on Plasmodium falciparum [2], 8.8%. The IC50 with Plasmodium falciparum [3] worked out at 19.2 µM.

Regarding `CCCCCC(=O)NCCc1c[nH]c2ccccc12`, the Activity with Plasmodium falciparum [1] stood at 6%; in the experiment on Plasmodium falciparum [2], 6.9%.

As to `COC(=O)NCCc1c[nH]c2ccccc12`, the results for the Activity in the experiment with Plasmodium falciparum [1] and with Plasmodium falciparum [2] were 11.7% and 10.9%, respectively.

As to `CCCCCC(=O)NCCc1c[nH]c2ccc(OC)cc12`, the Activity is listed as 7.8% in the experiment on Plasmodium falciparum [1] and 8.6% with Plasmodium falciparum [2]. The IC50 in the experiment with Plasmodium falciparum [3] is 19.1 µM.

For `COc1ccc2[nH]cc(CCNC(=O)c3ccccc3)c2c1`, the Activity in the experiment on Plasmodium falciparum [1] worked out at 10.8%; with Plasmodium falciparum [2] it was 9.1%. For the same compound, in the experiment with Plasmodium falciparum [3], the IC50 came out at 2.93 µM.

As to `COC(=O)NCCc1c[nH]c2ccc(OC)cc12`, the Activity is given as 10% with Plasmodium falciparum [1] and 14.5% in the experiment with Plasmodium falciparum [2].

On to `CCCC(=O)NCCc1c[nH]c2ccccc12`, for which the results for the Activity in the experiment with Plasmodium falciparum [1] and with Plasmodium falciparum [2] were 9.2% and 11%, respectively.

With `COc1ccc2[nH]cc(CCN)c2c1` [5-METHOXYTRYPTAMINE], the Activity in the experiment with Plasmodium falciparum [1] turned out to be 19.7%; in the experiment on Plasmodium falciparum [2] it was 14.1%.

Regarding `C[C@H]1Cc2c([nH]c3cc(Cl)c(F)cc23)[C@@]2(N1)C(=O)Nc1ccc(Cl)cc12` [CIPARGAMIN], in the experiment on Plasmodium falciparum [3], the IC50 turned out to be 0.01 µM.

As to `COc1ccc2[nH]cc(CCNC(C)=O)c2c1` [MELATONIN], the Activity in the experiment with Plasmodium falciparum [4] amounted to 21.9%; in the experiment with Plasmodium falciparum [2] it was 23.5%.

Turning to `CC(=O)NCCc1c[nH]c2ccccc12` [NB-ACETYLTRYPTAMINE], the Activity in the experiment on Plasmodium falciparum [1] stood at 12.9%; in the experiment with Plasmodium falciparum [2], 11.3%.

For the origin of these results see ChEMBL document CHEMBL3232831, “Synthetic indole and melatonin derivatives exhibit antimalarial activity on the cell cycle of the human malaria parasite Plasmodium falciparum” (Eur J Med Chem, 2014).
